This note sets out measurements from PMC11986672 (RSC Medicinal Chemistry, 2025).

Where “and” joins values, the source holds several entries; their conditions need not be identical. Equal values may be shown once. Where a name gives a salt, the structure may show the parent alone. Read-outs that look alike come from different tables or passages of the source. A value given as a limit tells only on which side of the number the result lay.

Test [1] deals with noncancerous human endometrial stromal (MAD11) cells. Put plainly: MTT cytotoxicity assay, MAD11. Type of test: cell-based. The following applies: MAD11, 48 h, read-out: MAD11 IC50. Summed up: (§1)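 HEC1A (5000/well) and MAD11 (2500/well) cells were seeded and held overnight at 37 °C. Test compound was reconstituted in DMSO and serially diluted in medium to final 160, 80, 40, 20, 10, 5, 2.5 and 1.25 μM, in triplicate, with matched DMSO in all wells. After 48 h, MTT was added for 3 h, formazan solubilised (4 mM HCl, 0.1% NP-40, isopropanol) and absorbance read at 590/620 nm. IC50 was taken against vehicle controls; selectivity = MAD11 IC50 / HEC1A IC50.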

For test [2], the system named is human endometrial cancer (HEC1A) cells. Put plainly: MTT cytotoxicity assay, HEC1A. Type of test: cell-based. The following applies: for IC50: 48 h; for Selectivity ratio: IC50 MAD11 divided by IC50 HEC1A; for times more potent than BH10: HEC1A IC50 compared with BH10. Summed up:
as §1

Setting [3] is: Homo sapiens, HEC-1-A, read-out: HEC1A IC50, MTT cell viability, 48 h, n = 3 biological repeats.
Where [4] appears, read: read-out: HEC1A IC50, MTT cell viability, n = 3 biological repeats.

As to `O=C1C(Br)=C(NCCN2CCOCC2)C(=O)c2ccccc21` [Compound 8, 2-Bromo-3-((2-(4-morpholinyl)ethyl)amino)-[1,4]-naphthoquinone], the IC50 in test [1] was found to be 20.5 µM; in test [2] (setting [3]) it was 9.55 µM. Also, in test [2], the Selectivity ratio amounted to 2.15.

Take `O=C1C(Cl)=C(NCc2cn(-c3ccccc3)nn2)C(=O)c2ccccc21` [Compound 31, 2-Chloro-3-(((1-phenyl-1H-1,2,3-triazol-4-yl)methyl)amino)naphthalene-1,4-dione]: the results for the IC50 in test [1] and in test [2] (setting [3]) were 34 µM and 19.5 µM, respectively. Also, in test [2], the Selectivity ratio is given as 1.74.

On to `O=C1C(Cl)=C(NCCN2CCNCC2)C(=O)c2ccccc21` [Compound 29, 2-Chloro-3-((2-(1-piperazinyl)ethyl)amino)-[1,4]-naphthoquinone salt], for which the IC50 in test [1] was 11.5 µM; in test [2] (setting [3]) it was 4.68 µM. Further, in test [2], the “times more potent than BH10” value is listed as 2.2 times. The Selectivity ratio in test [2] turned out to be 2.45.

In the case of `O=C1C(Br)=C(NCCCN2CCCCC2)C(=O)c2ccccc21` [Compound 10, 2-Bromo-3-((3-(piperidin-1-yl)propyl)amino)-[1,4]-naphthoquinone], the IC50 was determined as 3.27 µM in test [1] and 1.24 µM in test [2] (setting [3]). Further, the Selectivity ratio in test [2] came out at 2.64.

For the compound `O=C1C(Cl)=C(NCCN2CCCCCC2)C(=O)c2ccccc21` [Compound 15, 2-((2-(Azepan-1-yl)ethyl)amino)-3-chloro-[1,4]-naphthoquinone], the IC50 in test [1] came to 2.38 µM. Moreover, in test [2], the “times more potent than BH10” value is recorded as ~8 times and the Selectivity ratio amounted to 1.84. For the same compound, the IC50 in test [2] (setting [3]) came to 1.29 µM.

As for `CCCC(=O)NC1=C(NCCCN2CCCCC2)C(=O)c2ccccc2C1=O` [Compound 41, N-(1,4-Dioxo-3-((3-(piperidin-1-yl)propyl)amino)-1,4-dihydronaphthalen-2-yl)butyramide], the IC50 was > 40 µM in test [1] and 15 µM in test [2] (setting [3]).

On to `O=C1C=C(NCCCN2CCCCC2)C(=O)c2ccccc21` [Compound 7, 2-((3-(Piperidin-1-yl)propyl)amino)-[1,4]-naphthoquinone], for which the IC50 was > 40 µM in test [1] and 17.2 µM in test [2] (setting [3]). For the same compound, the Selectivity ratio in test [2] was >2.32.

As to `CCCc1nc2c(n1CCCN1CCCCC1)C(=O)c1ccccc1C2=O` [Compound 46, 1-(3-(Piperidin-1-yl)propyl)-2-propyl-1H-naphtho[2,3-d]imidazole-4,9-dione], the half-maximal inhibitory concentration (IC50) in test [1] is > 40 µM; in test [2] (setting [3]), 19 µM.

Take `O=C1C=C(NCCN2CCOCC2)C(=O)c2ccccc21` [Compound 5, 2-((2-Morpholinoethyl)amino)naphthalene-1,4-dione]: the 50% inhibitory concentration (IC50) in test [1] and in test [2] (setting [3]) was > 40 µM in each case.

`Cc1nc2c(n1CCN1CCOCC1)C(=O)c1ccccc1C2=O` [Compound 48, 2-Methyl-1-(2-morpholinoethyl)-1H-naphtho[2,3-d]imidazole-4,9-dione]: the IC50 in test [1] and in test [2] (setting [3]) was > 40 µM each time.

As for `O=C1C(Cl)=C(NCCN2CCN(C3=C(Cl)C(=O)c4ccccc4C3=O)CC2)C(=O)c2ccccc21` [Compound 18, 2-Chloro-3-(4-(2-((3-chloro-1,4-dioxo-1,4-dihydronaphthalen-2-yl)amino)ethyl)piperazin-1-yl)-[1,4]-naphthoquinone], the IC50 in test [1] was determined as 3.4 µM. Moreover, in test [2], the “times more potent than BH10” value turned out to be 3.5 times and the Selectivity ratio was 1.17. Besides, in test [2] (setting [3]), the IC50 stood at 2.91 µM.

`O=C1C(Cl)=C(NCCN2CCCC2)C(=O)c2ccccc21` [Compound 13, 2-Chloro-3-((2-(1-pyrrolidinyl)ethyl)amino)-[1,4]-naphthoquinone]: the IC50 in test [1] was determined as 2.38 µM; in test [2] (setting [3]), 1.29 µM. Besides, the “times more potent than BH10” value in test [2] is given as ~8 times. Besides, the Selectivity ratio in test [2] is listed as 1.84.

As for `O=C1C(Br)=C(NCCCN2CCOCC2)C(=O)c2ccccc21` [Compound 9, 2-Bromo-3-((3-morpholinopropyl)amino)-[1,4]-naphthoquinone], the values for the IC50 in test [1] and in test [2] (setting [3]) were 12.1 µM and 4.16 µM, respectively. Also, the Selectivity ratio in test [2] is reported as 2.90.

As to `C#CCNC1=C(Cl)C(=O)c2ccccc2C1=O` [Compound 24, 2-Chloro-3-(prop-2-yn-1-ylamino)naphthalene-1,4-dione], the 50% inhibitory concentration (IC50) in test [1] was 22.4 µM; in test [2] (setting [3]), 21.9 µM. In addition, in test [2], the Selectivity ratio came to 1.02.

Regarding `CN(C)CCNC1=C(Cl)C(=O)c2ccccc2C1=O` [Compound 12, 2-Chloro-3-((2-(dimethylamino)ethyl)amino)-[1,4]-naphthoquinone], the figures for the IC50 in test [1] and in test [2] (setting [3]) were 2.87 µM and 1.57 µM, respectively. In test [2], the Selectivity ratio was 1.83.

`CCc1nc2c(n1CCCN1CCCCC1)C(=O)c1ccccc1C2=O` [Compound 45, 2-Ethyl-1-(3-(piperidin-1-yl)propyl)-1H-naphtho[2,3-d]imidazole-4,9-dione]: the IC50 in test [1] is 35 µM; in test [2] (setting [3]), 12 µM. Also, the Selectivity ratio in test [2] was found to be 2.92.

On to `O=C1C=C(NCCCN2CCOCC2)C(=O)c2ccccc21` [Compound 6, 2-((3-Morpholinopropyl)amino)-[1,4]-naphthoquinone], for which the IC50 in test [1] and in test [2] (setting [3]) was > 40 µM in each case.

For the compound `O=C1C(Cl)=C(NCCCl)C(=O)c2ccccc21` [Compound 16, 2-Chloro-3-((2-chloroethyl)amino)-[1,4]-naphthoquinone], the IC50 in test [1] is 12.1 µM; in test [2] (Homo sapiens, HEC-1-A, read-out: HEC1A IC50) it was 5.65 µM. Also, the Selectivity ratio in test [2] amounted to 2.14.

On to `COC(=O)[C@H](Cc1c[nH]c2ccccc12)NC1=C(Cl)C(=O)c2ccccc2C1=O` [Compound 26, Methyl (3-chloro-1,4-dioxo-1,4-dihydronaphthalen-2-yl)-L-tryptophanate], for which the IC50 in test [1] and in test [2] (setting [3]) was > 40 µM each time.

Consider `CC(=O)NC1=C(NCCN2CCOCC2)C(=O)c2ccccc2C1=O` [Compound 43, N-(3-((2-Morpholinoethyl)amino)-1,4-dioxo-1,4-dihydronaphthalen-2-yl)acetamide], for which the IC50 in test [1] and in test [2] (setting [3]) was > 40 µM throughout.

For the compound `CCC(=O)NC1=C(NCCCN2CCCCC2)C(=O)c2ccccc2C1=O` [Compound 40, N-(1,4-Dioxo-3-((3-(piperidin-1-yl)propyl)amino)-1,4-dihydronaphthalen-2-yl)propionamide], the concentration for half-maximal inhibition (IC50) in test [1] stood at 38.2 µM; in test [2] (setting [3]), 14 µM; in test [2] (setting [4]) it was 14.1 µM. Further, the Selectivity ratio in test [2] is given as 2.70.

For the compound `CN(C)CCCNC1=C(Cl)C(=O)c2ccccc2C1=O` [Compound 22, 2-Chloro-3-((3-(dimethylamino)propyl)amino)naphthalene-1,4-dione], the figures for the IC50 in test [1] and in test [2] (setting [3]) were 5.27 µM and 2.36 µM, respectively. In addition, the Selectivity ratio in test [2] is given as 2.23.

As to `O=C1C(Cl)=C(NCCCN2CCOCC2)C(=O)c2ccccc21` [Compound 20, 2-Chloro-3-((3-morpholinopropyl)amino)naphthalene-1,4-dione], the figures for the IC50 in test [1] and in test [2] (setting [3]) were 21.9 µM and 6.41 µM, respectively. Moreover, the Selectivity ratio in test [2] came to 3.42.

As for `CCCCC(=O)NC1=C(NCCCN2CCCCC2)C(=O)c2ccccc2C1=O` [Compound 42, N-(1,4-Dioxo-3-((3-(piperidin-1-yl)propyl)amino)-1,4-dihydronaphthalen-2-yl)pentanamide], the IC50 in test [1] is > 40 µM; in test [2] (setting [3]), 15 µM.

On to `O=C1C(Cl)=C(NCCc2c[nH]c3ccccc23)C(=O)c2ccccc21` [Compound 19, 2-((2-(1H-Indol-3-yl)ethyl)amino)-3-chloronaphthalene-1,4-dione], for which the IC50 in test [1] was determined as 40.3 µM; in test [2] (setting [3]), 18.6 µM. In test [2], the Selectivity ratio was 2.24.

Take `CCCCc1nc2c(n1CCCN1CCCCC1)C(=O)c1ccccc1C2=O` [Compound 47, 2-Butyl-1-(3-(piperidin-1-yl)propyl)-1H-naphtho[2,3-d]imidazole-4,9-dione]: the IC50 worked out at 24 µM in test [1] and 14 µM in test [2] (setting [3]). Moreover, the Selectivity ratio in test [2] is recorded as 1.80.

In the case of `CC1=C(NCCN2CCOCC2)C(=O)c2ccccc2C1=O` [Compound 11, 2-Methyl-3-((2-(4-morpholinyl)ethyl)amino)-[1,4]-naphthoquinone], the IC50 in test [1] and in test [2] (setting [3]) was > 40 µM in each case.

As to `O=C(Cc1ccccc1)NC1=C(NCCCN2CCCCC2)C(=O)c2ccccc2C1=O` [Compound 50, N-(1,4-Dioxo-3-((3-(piperidin-1-yl)propyl)amino)-1,4-dihydronaphthalen-2-yl)-2-phenylacetamide], the IC50 in test [1] was 39 µM; in test [2] (setting [3]), 8.8 µM. For the same compound, in test [2], the Selectivity ratio was 4.4 and 4.43.

As to `O=C(O)c1ccc(-n2cc(CNC3=C(Cl)C(=O)c4ccccc4C3=O)nn2)cc1` [Compound 32, 4-(4-(((3-Chloro-1,4-dioxo-1,4-dihydronaphthalen-2-yl)amino)methyl)-1H-1,2,3-triazol-1-yl)benzoic acid], the IC50 in test [1] and in test [2] (setting [3]) was > 40 µM throughout.

As for `CC(=O)NC1=C(NCCCN2CCCCC2)C(=O)c2ccccc2C1=O` [Compound 39, N-(1,4-Dioxo-3-((3-(piperidin-1-yl)propyl)amino)-1,4-dihydronaphthalen-2-yl)acetamide], the IC50 in test [1] is > 40 µM; in test [2] (setting [3]), 26 µM; in test [2] (setting [4]), 26 µM.

Take `COC(=O)[C@H](CCCCN)NC1=C(Cl)C(=O)c2ccccc2C1=O` [Compound 30, Methyl (3-chloro-1,4-dioxo-1,4-dihydronaphthalen-2-yl)-L-lysinate]: the half-inhibitory concentration (IC50) in test [1] is > 40 µM; in test [2] (setting [3]), 38 µM.
